Data on 16 molecules can be found in ChEMBL document CHEMBL1143873, “Synthesis and biological evaluation of 2-alkylaminoethyl-1,1-bisphosphonic acids against Trypanosoma cruzi and Toxoplasma gondii targeting farnesyl diphosphate synthase” (Bioorg Med Chem, 2008).

In test [1] the test system is Trypanosoma cruzi. The test is described as follows: Growth inhibition of Trypanosoma cruzi amastigotes in rat L6E9 cells. In kind it is functional, organism-based.
Another test deals with Toxoplasma gondii. The test is described as follows: Growth inhibition of Toxoplasma gondii tachyzoites in HFF cells. In kind it is functional, organism-based.
In test [2] the target is T1, Farnesyl diphosphate synthase (Trypanosoma cruzi, UniProt Q8WS26).
T1 sequence (Q8WS26 whole entry): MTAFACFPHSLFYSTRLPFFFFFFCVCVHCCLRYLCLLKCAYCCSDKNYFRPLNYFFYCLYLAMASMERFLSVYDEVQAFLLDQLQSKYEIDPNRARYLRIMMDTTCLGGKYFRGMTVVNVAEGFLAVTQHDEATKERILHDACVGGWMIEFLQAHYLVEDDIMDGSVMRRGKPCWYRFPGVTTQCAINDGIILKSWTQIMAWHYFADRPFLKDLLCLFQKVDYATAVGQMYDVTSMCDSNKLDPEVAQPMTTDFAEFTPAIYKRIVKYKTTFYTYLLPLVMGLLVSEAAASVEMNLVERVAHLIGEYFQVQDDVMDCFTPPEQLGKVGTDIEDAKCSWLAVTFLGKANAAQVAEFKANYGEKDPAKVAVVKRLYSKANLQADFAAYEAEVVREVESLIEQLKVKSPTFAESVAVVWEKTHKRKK
The experiment in a line: Inhibition of Trypanosoma cruzi FPPS. Put shortly: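 Recombinant TcFPPS (10–20 ng) started into prewarmed buffer of 10 mM Hepes pH 7.4, 5 mM MgCl2, 2 mM DTT, 100 μM [4-14C]IPP, 100 μM DMAPP; 30 min at 37 °C; quenched with HCl, then alkalinised; hexane-extracted product counted by scintillation.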

For test [3], the target named is T2, Farnesyl diphosphate synthase (Toxoplasma gondii, UniProt Q197X6).
T2 sequence (Q197X6 whole entry): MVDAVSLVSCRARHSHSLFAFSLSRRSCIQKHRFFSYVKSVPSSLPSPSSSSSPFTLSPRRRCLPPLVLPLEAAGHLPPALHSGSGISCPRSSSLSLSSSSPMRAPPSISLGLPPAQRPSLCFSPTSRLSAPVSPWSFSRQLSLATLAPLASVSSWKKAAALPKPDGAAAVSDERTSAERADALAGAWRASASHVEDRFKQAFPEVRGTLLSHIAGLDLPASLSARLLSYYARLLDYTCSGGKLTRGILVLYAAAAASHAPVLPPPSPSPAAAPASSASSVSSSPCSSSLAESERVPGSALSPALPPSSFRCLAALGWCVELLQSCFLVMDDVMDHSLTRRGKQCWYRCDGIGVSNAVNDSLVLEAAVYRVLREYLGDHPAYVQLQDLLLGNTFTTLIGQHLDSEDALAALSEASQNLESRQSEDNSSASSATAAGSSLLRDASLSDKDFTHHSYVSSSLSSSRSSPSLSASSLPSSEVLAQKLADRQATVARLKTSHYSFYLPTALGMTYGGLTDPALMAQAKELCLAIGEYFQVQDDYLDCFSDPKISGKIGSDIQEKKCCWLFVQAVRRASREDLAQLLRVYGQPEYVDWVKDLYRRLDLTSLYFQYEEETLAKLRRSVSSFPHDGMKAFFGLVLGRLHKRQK
The experiment in a line: Inhibition of Toxoplasma gondii FPPS. A digest of the protocol:
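Recombinant TgFPPS (10–20 ng) started into prewarmed buffer of 10 mM Hepes pH 7.4, 1 mM MgCl2, 2 mM DTT, 100 μM [4-14C]IPP, 100 μM DMAPP; 30 min at 37 °C; quenched with HCl, then alkalinised; hexane-extracted product counted by scintillation.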

Test [4] relates to Trypanosoma cruzi. The test is described as follows: Growth inhibition of Trypanosoma cruzi amastigotes in rat L6E9 cells at 10 uM. Particulars: read-out: GI. The class given is functional.

A word on the IC50: it is the midpoint of a concentration-inhibition curve. Read a high IC50 as weaker potency in that assay. As for `CC(C)CNCC(P(=O)(O)O)P(=O)(O)O`, the IC50 with Trypanosoma cruzi [1] was > 50 µM; with Toxoplasma gondii, 74.5 µM; in test [2], 0.515 µM; in test [3], 0.181 µM.

In the case of `O=P(O)(O)C(CNN1CCCC1)P(=O)(O)O`, the IC50 was 14 µM in the test on Trypanosoma cruzi [1], 13.3 µM in the test with Toxoplasma gondii, 0.76 µM in test [2] and 0.361 µM in test [3].

`CCCCCCNCC(P(=O)(O)O)P(=O)(O)O`: the IC50 in the test with Trypanosoma cruzi [1] came to 0.84 µM; with Toxoplasma gondii, 9.37 µM; in test [2], 0.49 µM; in test [3], 0.137 µM.

Regarding `O=P(O)(O)C(CNN1CCCCC1)P(=O)(O)O`, the IC50 in the test on Trypanosoma cruzi [1] amounted to 6.1 µM; in the test with Toxoplasma gondii, 70.6 µM; in test [2] it was 0.287 µM; in test [3], 0.165 µM.

With `CCCCCCCCNCC(P(=O)(O)O)P(=O)(O)O`, the IC50 with Trypanosoma cruzi [1] is 4.1 µM; in the test on Toxoplasma gondii it was 2.6 µM; in test [2] it was 1.01 µM; in test [3] it was 0.087 µM.

For `O=P(O)(O)C(CNC1CCCCC1)P(=O)(O)O`, in the test on Trypanosoma cruzi [4], the inhibition of growth at 10 µM was 36.3%. For the same molecule, the IC50 in the test on Toxoplasma gondii was 57.3 µM; in test [2] it was 0.013 µM; in test [3] it was 0.337 µM.

As for `CCCCCCCNCC(P(=O)(O)O)P(=O)(O)O`, the IC50 in the test on Trypanosoma cruzi [1] is 10 µM; with Toxoplasma gondii, > 50 µM; in test [2], 0.058 µM; in test [3] it was 0.095 µM.

On to `CC(C)CCNCC(P(=O)(O)O)P(=O)(O)O`, for which the IC50 was 10 µM with Trypanosoma cruzi [1], 36.9 µM in the test on Toxoplasma gondii, 0.42 µM in test [2] and 0.275 µM in test [3].

`CCC(C)NCC(P(=O)(O)O)P(=O)(O)O` (stereo not drawn): the IC50 is > 50 µM in the test on Trypanosoma cruzi [1], > 100 µM in the test with Toxoplasma gondii, 0.944 µM in test [2] and 0.112 µM in test [3].

`N#CSCCOc1ccc(Oc2ccccc2)cc1` gave an IC50 with Trypanosoma cruzi [1] of 12 µM. In other words, the double-digit micromolar range.

`CC(C)(C)NCC(P(=O)(O)O)P(=O)(O)O`: the IC50 in the test on Trypanosoma cruzi [1] came out at 10 µM; with Toxoplasma gondii it was 42.8 µM; in test [2], 1.21 µM; in test [3] it was 0.286 µM.

In the case of `CCCCNCC(P(=O)(O)O)P(=O)(O)O`, the IC50 stood at 4.8 µM in the test with Trypanosoma cruzi [1], 48.7 µM with Toxoplasma gondii, 2.28 µM in test [2] and 0.206 µM in test [3].

Regarding `CC(C)NCC(P(=O)(O)O)P(=O)(O)O`, the IC50 was > 50 µM in the test with Trypanosoma cruzi [1], 69.8 µM in the test on Toxoplasma gondii, 1.4 µM in test [2] and 0.253 µM in test [3].

On to `CCCNCC(P(=O)(O)O)P(=O)(O)O`, for which the IC50 in the test on Trypanosoma cruzi [1] is > 50 µM; in the test on Toxoplasma gondii it was 6.33 µM; in test [2] it was 0.038 µM; in test [3], 0.298 µM.

Regarding `CCCCCNCC(P(=O)(O)O)P(=O)(O)O`, the IC50 in the test on Trypanosoma cruzi [1] was 0.54 µM; in the test with Toxoplasma gondii, > 50 µM; in test [2], 1.84 µM; in test [3], 0.08 µM.

For `CCCCCCC(O)(P(=O)(O)O)P(=O)(O)O`, the IC50 in the test with Trypanosoma cruzi [1] was determined as 18 µM.
